An excerpt weighted towards active compounds, which were near 2.7% of everything screened.
V1aR counter – counter-screen for oxytocin receptor agonists: human V1a receptor agonists; CHO-V1R cells, Fluo-8 calcium fluorescence, agonist mode; 0% DMSO, 100% 3 nM vasopressin; activation, % at 3 µM; 0.25% of 320,000 active;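 active = activation above the mean activation of all tested compounds plus 3 SD, per screening run, cut at about 20% in these data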;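 also: signal is peak over basal fluorescence ratio across a 100 second FLIPR read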
OX1R antag-1 – antagonists of human orexin 1 receptor (OX1R); inhibition, % at 6.6 µM; 1.8% of 330,000 active; O43613; AID 485270; OX1R-expressing cells, FRET antagonist read-out; in the data active = inhibition mostly above about 38%, no sharp cut-off; inactive = mostly below about 40%;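 also: 0% = agonist challenge alone and 100% = reference antagonist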
Target sequence (O43613 whole entry, looked up): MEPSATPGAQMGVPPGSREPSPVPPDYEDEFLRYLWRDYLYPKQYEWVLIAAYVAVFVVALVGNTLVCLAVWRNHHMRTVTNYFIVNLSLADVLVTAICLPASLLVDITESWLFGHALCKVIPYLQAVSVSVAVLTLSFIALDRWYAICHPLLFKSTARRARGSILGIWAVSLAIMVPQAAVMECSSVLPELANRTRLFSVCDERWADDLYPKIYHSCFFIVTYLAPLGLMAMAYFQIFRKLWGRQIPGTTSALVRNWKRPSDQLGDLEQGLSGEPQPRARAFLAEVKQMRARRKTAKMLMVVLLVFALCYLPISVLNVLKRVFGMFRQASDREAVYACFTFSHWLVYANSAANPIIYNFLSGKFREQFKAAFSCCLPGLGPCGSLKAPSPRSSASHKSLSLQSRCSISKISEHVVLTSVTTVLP
OX1R antag-2 – blocks the human orexin 1 receptor. O43613. CHO/OX1R cells, Fluo-8 calcium fluorescence, orexin A. inhibition, % at 5 µM. 0.43% of 330,000 active. AID 434989;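 active = inhibition above its plate's threshold, mean inhibition of all tested compounds on the plate plus 3 SD, cut at about 37% in these data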;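 also: 0% = orexin A challenge wells and 100% = SB-334867-A antagonist wells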
CHO parental Ca – counter-screen for OX1R antagonists: effect in parental CHO cells; inhibition, % at 5.6 µM; parental CHO-K1, ATP-induced calcium, Fluo-8 fluorescence; 0.63% of 330,000 active;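 active = inhibition above that plate's mean sample inhibition plus 3 SD, cut at about 26% in these data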;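 also: 0% = ATP-challenged DMSO wells and 100% = DMSO wells without ATP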
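Assay system: untransfected parental CHO cell line. Also added: ATP agonist challenge. Dosing: one dose, 5.6 µM nominal. Measured by: Fluo-8 fluorescence. Read-out: % inhibition. Benchmarks: ATP wells versus no-ATP DMSO wells. Repeats: no replicates.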
OXTR agonist – agonists of human oxytocin receptor; P30559; CHO-OTR cells, Fluo-8 calcium fluorescence; normalized: DMSO 0%, oxytocin 100%; activation, % at 3 µM; 0.32% of 320,000 active; AID 2435;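 active = activation above the mean of all tested compounds plus 3 SD, cutoff set per screening run, cut at about 20% in these data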;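 also: peak over basal fluorescence ratio from a 100 s FLIPR kinetic read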
OXTR potentiate – human OXTR potentiation; activation, % at 3 µM; AID 2445; P30559; 0.061% of 320,000 active; CHO-OTR cells, Fluo-8 calcium fluorescence, potentiator mode; 0% = oxytocin EC15, 100% = EC100;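 active = activation above that plate's cutoff, the mean activation of tested compounds plus 3 SD, cut at about 6.6% in these data, passing the limit was not always enough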;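 also: 100% uses oxytocin at 75 nM as the full agonist control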
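Measured by – Fluo-8 calcium dye fluorescence · Test system – human OTR in CHO cells · Dosing – one concentration, 3.0 µM compound · Controls – EC15 oxytocin alone as 0%, 75 nM oxytocin as 100% · Evaluation – normalized max/min fluorescence ratio, % activation · Timing – 6 min pre-incubation, 100 s read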
OX1R Fluo8 conf – OX1R (human) antagonism, confirmed; shares compounds with OX1R antag-2; CHO/OX1R cells, orexin A calcium Fluo-8 fluorescence; inhibition, % at 5 µM; 38% of 1,100 active; AID 492963; in the data active = inhibition above about 29%;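 also: 0% = agonist challenge alone and 100% = reference antagonist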
CHO Ca triplic – counter-screen: parental CHO calcium response change, triplicate; shares compounds with OX1R antag-2; parental CHO-K1, ATP-induced calcium, Fluo-8 fluorescence; inhibition, % at 5.6 µM; 9.3% of 1,100 active; AID 492965;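 active = inhibition above a per-plate limit, the mean inhibition of that plate's test compounds plus 3 SD, cut at about 25% in these data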;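 also: 0% = ATP challenge with DMSO and 100% = DMSO without ATP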
An asterisk follows results filed as active.

Results for Cc1cc(NC(=O)CSCC(=O)Nc2ccc(Cl)c(C(F)(F)F)c2)no1 ?
V1aR counter: 2; OX1R antag-1: 25; OX1R antag-2: -21; CHO parental Ca: -21; OXTR agonist: 1; OXTR potentiate: -3

What do the screens show for `COc1ccc(C(CNC(=O)C2CCN(S(=O)(=O)c3ccc(F)cc3)CC2)N(C)C)cc1` (configuration not stated)?
V1aR counter: 0; OX1R antag-1: 5; OX1R antag-2: -2; CHO parental Ca: -8; OXTR agonist: 1; OXTR potentiate: 0

Results for N#C/C(=N\Nc1ccc(Cl)cc1)C(=N)N1CCCCCC1 ?
V1aR counter: 0; OX1R antag-1: 17; OX1R antag-2: 24; CHO parental Ca: 11; OXTR agonist: 1; OXTR potentiate: -1; OX1R Fluo8 conf: -3; CHO Ca triplic: -2

What do the screens show for `C=CCC[C@@H](Cc1ccc(F)cc1)C(=O)OC[C@@H]1CCCN1C(=O)[C@H](CC=C)CC(=O)N[C@H](CO)Cc1ccccc1`?
V1aR counter: 3; OX1R antag-1: 24; OX1R antag-2: 65*; CHO parental Ca: -6; OXTR agonist: -2; OXTR potentiate: -8; OX1R Fluo8 conf: 14; CHO Ca triplic: -14

Results for COc1cccc(S(=O)(=O)NCc2ccc(C(=O)Nc3cccc(Cl)c3)cc2)c1 ?
V1aR counter: 5; OX1R antag-1: 52; OX1R antag-2: 45*; CHO parental Ca: 16; OXTR agonist: 4; OXTR potentiate: -17; OX1R Fluo8 conf: -1; CHO Ca triplic: -1

Results for CCn1c(-c2csc3c2CCC(C)C3)n[nH]c1=S (configuration not stated) ?
V1aR counter: 1; OX1R antag-1: 28; OX1R antag-2: -13; CHO parental Ca: 1; OXTR agonist: -3; OXTR potentiate: -9

How did CCOc1ccc(NC(=O)Nc2nc(SCC)ns2)cc1 do in these assays?
V1aR counter: 13; OX1R antag-1: 41; OX1R antag-2: -5; CHO parental Ca: 37*; OXTR agonist: 15; OXTR potentiate: -19

What do the screens show for `COC(=O)c1cc(C(=O)OCC(=O)NC2CCCCCCC2)cc([N+](=O)[O-])c1`?
V1aR counter: -1; OX1R antag-1: 18; OX1R antag-2: -16; CHO parental Ca: -8; OXTR agonist: -2; OXTR potentiate: -2

What do the screens show for `CN(C)S(=O)(=O)c1ccc(-c2csc(N/N=C/c3ccco3)n2)cc1`?
V1aR counter: 12; OX1R antag-1: 26; OX1R antag-2: 31; CHO parental Ca: 17; OXTR agonist: 11; OXTR potentiate: -8; OX1R Fluo8 conf: 70*; CHO Ca triplic: 18

What do the screens show for `C=C(C)COc1ccc(-c2[nH]ncc2-c2ccccc2OC)c(O)c1`?
V1aR counter: -1; OX1R antag-1: 12; OX1R antag-2: 35; CHO parental Ca: 13; OXTR agonist: -1; OXTR potentiate: -18; OX1R Fluo8 conf: -16; CHO Ca triplic: -3

What do the screens show for `COc1ccc(OC)c(S(=O)(=O)Nc2ccc(Oc3ccccc3)cc2)c1`?
V1aR counter: 6; OX1R antag-1: 10; OX1R antag-2: 45; CHO parental Ca: 13; OXTR agonist: 4; OXTR potentiate: -11; OX1R Fluo8 conf: 9; CHO Ca triplic: 9

How did CCOc1cccc(-c2c(C(=O)N/N=C/c3c(F)cccc3Cl)nnn2-c2nonc2N)c1 do in these assays?
V1aR counter: 1; OX1R antag-1: 17; OX1R antag-2: 34; CHO parental Ca: -2; OXTR agonist: 0; OXTR potentiate: -1; OX1R Fluo8 conf: 35*; CHO Ca triplic: -1

How did COc1ccc(C(=O)c2c3ccc([N+](=O)[O-])cc3[n+]([O-])n2CCCC(N)=O)cc1 do in these assays?
V1aR counter: 1; OX1R antag-1: 55; OX1R antag-2: -5; CHO parental Ca: -5; OXTR agonist: 1; OXTR potentiate: -4

Results for COc1cc(C(=O)NCCNc2nc3c(C)c(C)ccc3cc2C#N)cc(OC)c1OC ?
V1aR counter: 0; OX1R antag-1: 0; OX1R antag-2: -24; CHO parental Ca: -20; OXTR agonist: -2; OXTR potentiate: -5

What do the screens show for `CCC(C(=O)NC1CCCC1)N(Cc1ccco1)C(=O)CNS(=O)(=O)c1ccccc1` (configuration not stated)?
V1aR counter: 0; OX1R antag-1: 5; OX1R antag-2: -12; CHO parental Ca: -18; OXTR agonist: 0; OXTR potentiate: -1

How did CC(C(=O)N1CCc2ccccc21)N1CCN(S(=O)(=O)c2cccc(C(F)(F)F)c2)CC1 (configuration not stated) do in these assays?
V1aR counter: 0; OX1R antag-1: 8; OX1R antag-2: -4; CHO parental Ca: -20; OXTR agonist: -1; OXTR potentiate: 2

How did Cc1sc(NC(=O)CN2CCOCC2)nc1-c1ccc2c(c1)CCN2S(=O)(=O)c1ccccc1 do in these assays?
V1aR counter: 9; OX1R antag-1: 20; OX1R antag-2: 42; CHO parental Ca: 22; OXTR agonist: 15; OXTR potentiate: -14; OX1R Fluo8 conf: 18; CHO Ca triplic: 28*

What do the screens show for `C=CCn1c(SCC(=O)Nc2sccc2C(N)=O)nc2ccc(Cl)cc2c1=O`?
V1aR counter: 6; OX1R antag-1: 46; OX1R antag-2: 53*; CHO parental Ca: 9; OXTR agonist: 6; OXTR potentiate: -22; OX1R Fluo8 conf: 16; CHO Ca triplic: 8

What do the screens show for `O=C(CNC(=O)c1ccc(Oc2ccccc2)cc1)OCc1ccc(Br)cc1`?
V1aR counter: 4; OX1R antag-1: 8; OX1R antag-2: 34; CHO parental Ca: 17; OXTR agonist: 4; OXTR potentiate: -6; OX1R Fluo8 conf: 8; CHO Ca triplic: 3

How did O=C(NN1C(=O)/C(=C/c2ccc(O)cc2)SC1=S)c1ccccc1O do in these assays?
V1aR counter: 11; OX1R antag-1: 2; OX1R antag-2: 31; CHO parental Ca: 15; OXTR agonist: 14; OXTR potentiate: -19; OX1R Fluo8 conf: 11; CHO Ca triplic: 14

How did Cc1ccc(S(=O)(=O)CCC(=O)OCC(=O)c2c(N)n(CC(C)C)c(=O)n(C)c2=O)cc1 do in these assays?
V1aR counter: 11; OX1R antag-1: 15; OX1R antag-2: -11; CHO parental Ca: -6; OXTR agonist: 13; OXTR potentiate: -13

Assay outcomes: PubChem, The Scripps Research Institute Molecular Screening Center
